In ChEMBL document CHEMBL4145461, “Novel non-sulfonamide 5-HT6 receptor partial inverse agonist in a group of imidazo[4,5-b]pyridines with cognition enhancing properties” (Eur J Med Chem, 2018):
The source made the active and inactive calls. The rule behind the calls is not given here.

Columns and labels:
[1] = molecular target: T1, 5-hydroxytryptamine receptor 6 (Homo sapiens, UniProt P50406); experiment: Displacement of [3H]-LSD from human 5HT6R expressed in HEK293 cell membranes after 1 hr by microbeta counting method
In short: (§1)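 HEK293 (5-HT1A, 5-HT6, 5-HT7b, D2L) or CHO-K1 (5-HT2A) membranes, all Tris–HCl with 4 mM MgCl2 plus receptor-specific EDTA/pargyline/ascorbate (D2L adds NaCl, KCl, CaCl2). Nonspecific binding: 10 μM 5-HT (5-HT1A, 5-HT7), chlorpromazine (5-HT2A), methiothepine (5-HT6), haloperidol (D2L). Triplicate, 7–8 concentrations (10⁻¹¹–10⁻⁴ M), filtration; Ki via Cheng–Prusoff, mean of three experiments. Incubation 1 h 37 °C; 5-HT1A 1 h and 5-HT2A 1.5 h, room temperature.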

[2] = molecular target: 5-hydroxytryptamine receptor 2A (Homo sapiens, UniProt P28223); experiment: Displacement of [3H]-Ketanserin from human 5HT2AR expressed in CHO-K1 cell membranes after 1.5 hrs by microbeta counting method
In short: as §1, with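 “experiments.” for “experiments. Incubation 1 h 37 °C; 5-HT1A 1 h and 5-HT2A 1.5 h, room temperature.”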

D(2) dopamine receptor = D(2) dopamine receptor (Homo sapiens, UniProt P14416); experiment: Displacement of [3H]-Raclopride from human dopamine D2L receptor expressed in HEK293 cell membranes after 1 hr by microbeta counting method; in short: as §1
[3] = molecular target: T2, 5-hydroxytryptamine receptor 1A (Homo sapiens, UniProt P08908); experiment: Displacement of [3H]-8-OH-DPAT from human 5HT1AR expressed in HEK293 cell membranes after 1 hr by microbeta counting method
T2 sequence (P08908 whole entry): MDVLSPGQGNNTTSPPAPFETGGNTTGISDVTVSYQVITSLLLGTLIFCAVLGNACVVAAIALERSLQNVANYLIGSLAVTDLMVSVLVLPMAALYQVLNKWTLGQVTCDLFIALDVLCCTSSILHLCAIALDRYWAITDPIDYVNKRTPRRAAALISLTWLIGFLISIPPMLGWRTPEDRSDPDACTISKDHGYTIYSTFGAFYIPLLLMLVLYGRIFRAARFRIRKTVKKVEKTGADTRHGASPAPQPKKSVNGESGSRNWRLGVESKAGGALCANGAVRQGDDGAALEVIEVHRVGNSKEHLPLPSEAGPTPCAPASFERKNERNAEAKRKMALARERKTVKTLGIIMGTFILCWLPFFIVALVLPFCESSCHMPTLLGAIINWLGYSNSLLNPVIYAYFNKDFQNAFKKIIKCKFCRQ
In short: as §1, with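 “experiments.” for “experiments. Incubation 1 h 37 °C; 5-HT1A 1 h and 5-HT2A 1.5 h, room temperature.”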

[4] = molecular target: 5-hydroxytryptamine receptor 7 (Homo sapiens, UniProt P34969); experiment: Displacement of [3H]-5-CT from human 5HT7BR expressed in HEK293 cell membranes after 1 hr by microbeta counting method; in short: as §1
[5] = molecular target: T1, 5-hydroxytryptamine receptor 6; experiment: Binding affinity to 5HT6R (unknown origin)
[6] = molecular target: T1, 5-hydroxytryptamine receptor 6; experiment: Antagonist activity at 5HT6R (unknown origin) transfected in NG108-15 cells co-transfected with CAMYEL assessed as reduction in cAMP levels after 5 mins by Coelanterazine H-based BRET assay; format: functional, cell-based
Rattus norvegicus [7] = experiment: Reversal of SCOP-induced cognitive impairment in Sprague-Dawley rat assessed as reduction in time spent exploring novel object over familiar object at 0.3 mg/kg, po administered 120 mins before familiarization phase measured for 3 mins post familiarization phase by novel object recognition assay; format: functional, organism-based
Rattus norvegicus [8] = experiment: Reversal of SCOP-induced cognitive impairment in Sprague-Dawley rat assessed as reduction in time spent exploring novel object over familiar object at 1 mg/kg, po administered 120 mins before familiarization phase measured for 3 mins post familiarization phase by novel object recognition assay; format: functional, organism-based
In short: (§2)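 Male Sprague–Dawley rats, habituated to the arena 5 min 24 h before testing. PCP (5 mg/kg i.p., 45 min) or scopolamine (1.25 mg/kg i.p., 30 min) given before familiarization trial T1; test compound or donepezil given p.o. 120 min before T1. T1 and T2 each last 3 min, separated by an inter-trial interval. DI = (EB−EA)/(EA+EB) from T2 exploration time; 8–10 rats/group; ANOVA with Newman–Keuls.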

Rattus norvegicus [9] = experiment: Reversal of PCP-induced cognitive impairment in Sprague-Dawley rat assessed as reduction in time spent exploring novel object over familiar object at 0.3 to 1 mg/kg, po administered 120 mins before familiarization phase measured for 3 mins post familiarization phase by novel object recognition assay; format: functional, organism-based; in short: as §2

5-hydroxytryptamine receptor 2A, sequence (P28223 whole entry): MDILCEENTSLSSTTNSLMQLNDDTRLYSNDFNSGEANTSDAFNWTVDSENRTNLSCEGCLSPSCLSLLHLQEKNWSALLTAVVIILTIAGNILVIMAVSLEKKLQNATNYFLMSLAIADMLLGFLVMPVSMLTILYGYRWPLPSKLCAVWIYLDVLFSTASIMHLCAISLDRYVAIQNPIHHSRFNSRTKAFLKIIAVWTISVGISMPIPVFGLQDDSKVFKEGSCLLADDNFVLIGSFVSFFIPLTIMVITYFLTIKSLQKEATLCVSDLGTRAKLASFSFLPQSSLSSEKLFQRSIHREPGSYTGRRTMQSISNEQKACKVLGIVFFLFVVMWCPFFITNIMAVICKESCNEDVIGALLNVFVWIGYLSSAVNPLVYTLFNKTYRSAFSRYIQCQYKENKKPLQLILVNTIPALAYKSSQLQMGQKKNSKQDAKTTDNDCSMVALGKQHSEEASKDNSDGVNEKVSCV
5-hydroxytryptamine receptor 7, sequence (P34969 whole entry): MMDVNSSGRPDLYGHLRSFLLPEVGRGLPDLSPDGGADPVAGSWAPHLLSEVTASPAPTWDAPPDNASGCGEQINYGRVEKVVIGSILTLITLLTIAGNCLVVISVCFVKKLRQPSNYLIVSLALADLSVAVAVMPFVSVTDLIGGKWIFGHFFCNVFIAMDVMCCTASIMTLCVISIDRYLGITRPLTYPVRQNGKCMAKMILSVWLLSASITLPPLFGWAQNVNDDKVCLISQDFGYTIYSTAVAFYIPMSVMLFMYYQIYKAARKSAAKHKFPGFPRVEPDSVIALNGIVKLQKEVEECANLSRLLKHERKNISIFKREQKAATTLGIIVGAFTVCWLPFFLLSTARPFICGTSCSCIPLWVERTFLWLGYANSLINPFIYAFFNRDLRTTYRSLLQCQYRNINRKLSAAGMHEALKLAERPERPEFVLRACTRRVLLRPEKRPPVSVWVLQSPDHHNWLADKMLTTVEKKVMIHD
T1 sequence (P50406 whole entry): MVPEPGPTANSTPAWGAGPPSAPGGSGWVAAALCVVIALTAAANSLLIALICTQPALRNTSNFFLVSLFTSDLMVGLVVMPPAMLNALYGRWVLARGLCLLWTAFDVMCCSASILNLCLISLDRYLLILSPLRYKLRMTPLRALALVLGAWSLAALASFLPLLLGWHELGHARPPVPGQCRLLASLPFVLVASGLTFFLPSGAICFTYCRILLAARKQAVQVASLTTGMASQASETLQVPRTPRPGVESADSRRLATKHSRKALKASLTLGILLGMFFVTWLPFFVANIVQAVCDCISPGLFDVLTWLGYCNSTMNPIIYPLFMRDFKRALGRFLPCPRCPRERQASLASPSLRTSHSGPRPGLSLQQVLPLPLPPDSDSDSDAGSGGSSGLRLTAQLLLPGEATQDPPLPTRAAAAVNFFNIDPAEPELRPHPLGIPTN
D(2) dopamine receptor, sequence (P14416 whole entry): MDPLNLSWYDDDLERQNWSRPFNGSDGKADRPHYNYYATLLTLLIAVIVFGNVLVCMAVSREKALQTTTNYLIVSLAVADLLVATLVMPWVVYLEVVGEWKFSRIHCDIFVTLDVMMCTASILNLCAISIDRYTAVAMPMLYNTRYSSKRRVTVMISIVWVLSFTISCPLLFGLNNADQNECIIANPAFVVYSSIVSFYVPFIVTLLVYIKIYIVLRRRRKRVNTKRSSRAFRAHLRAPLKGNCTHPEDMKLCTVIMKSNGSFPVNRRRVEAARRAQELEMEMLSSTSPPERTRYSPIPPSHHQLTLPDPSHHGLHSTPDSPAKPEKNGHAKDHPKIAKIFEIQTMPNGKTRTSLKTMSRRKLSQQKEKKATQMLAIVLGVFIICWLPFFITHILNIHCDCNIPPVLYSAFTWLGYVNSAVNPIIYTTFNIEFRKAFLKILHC

SMILES	Ki [1] [nM]	other results
Cc1nc2c(N3CCNCC3)ccnc2n1Cc1ccccc1	101	
CC(C)c1nc2c(N3CCNCC3)ccnc2n1Cc1cccc(Cl)c1		Ki [2]: 694 nM; Ki (D(2) dopamine receptor): 2940 nM; Ki [3]: 2280 nM; Ki [4]: 7140 nM
Clc1cccc(Cn2cnc3c(N4CCNCC4)ccnc32)c1	33	
CC(C)c1nc2c(N3CCNCC3)ccnc2n1Cc1ccc(Cl)cc1	107	
NC(=O)NC[C@@H]1CCCc2cc(S(=O)(=O)c3cccc(F)c3)ccc21		Ki [5]: 0.2 nM
CC(C)c1nc2c(N3CCNCC3)ccnc2n1Cc1ccc(F)cc1	80	
Fc1ccc(-c2nc3c(N4CCNCC4)ccnc3n2Cc2cccc(F)c2)cc1	162	
CCc1nc2c(N3CCNCC3)ccnc2n1Cc1ccccc1Cl	177	
CC(C)c1nc2c(N3CCNCC3)nccc2n1Cc1cccc(Cl)c1	126	
CCc1nc2c(N3CCNCC3)ccnc2n1Cc1cccc(Cl)c1	7	Ki [2]: 449 nM; Ki (D(2) dopamine receptor): 6100 nM; Ki [3]: 1350 nM; IC50 [6]: 51.9 nM; Ki [4]: 8750 nM
Cc1nc2c(N3CCNCC3)ccnc2n1CCc1cccc(Cl)c1	312	
CCc1nc2c(N3CCNCC3)ccnc2n1Cc1ccccc1	36	
O=S(=O)(c1ccccc1)n1ncc2c(N3CCNCC3)nccc21		Ki [5]: 5 nM
Cc1cccc(Cn2c(C)nc3c(N4CCNCC4)ccnc32)c1	26	
Clc1cccc(Cn2cnc3c(N4CCNCC4)nccc32)c1	320	
COc1cc2c(cc1OC)C(=O)C(CC1CCN(Cc3ccccc3)CC1)C2 (stereo not drawn)		Activity (Rattus norvegicus [7]): inactive; Activity (Rattus norvegicus [8]): Active
CCc1nc2c(N3CCNCC3)ccnc2n1Cc1cc(F)ccc1F	57	
COc1ccccc1Cn1c(C)nc2c(N3CCNCC3)ccnc21	337	
c1ccc(Cn2cnc3c(N4CCNCC4)ccnc32)cc1	110	
CCC(CC)c1nc2c(N3CCNCC3)ccnc2n1Cc1ccccc1Cl	108	
c1ccc(Cn2cnc3c(N4CCNCC4)nccc32)cc1	450	

SMILES	Ki [1] [nM]	other results
CC(C)c1nc2c(N3CCNCC3)ccnc2n1CCc1cccc(Cl)c1	80	
COc1cccc(Cn2c(CC(C)(C)C)nc3c(N4CCNCC4)ccnc32)c1	165	
Cc1nc2c(N3CCNCC3)nccc2n1Cc1ccccc1	374	
Cc1cccc(Cn2c(CC(C)(C)C)nc3c(N4CCNCC4)ccnc32)c1	142	
CCc1nc2c(N3CCNCC3)ccnc2n1CCc1cccc(Cl)c1	42	
COc1cccc(Cn2c(C(C)C)nc3c(N4CCNCC4)ccnc32)c1	92	
CC(C)c1nc2c(N3CCNCC3)ccnc2n1Cc1ccccc1F	61	
CC(C)c1nc2c(N3CCNCC3)ccnc2n1Cc1cccc(F)c1	13	Ki [2]: 475 nM; Ki (D(2) dopamine receptor): 3440 nM; Ki [3]: 5930 nM; IC50 [6]: 69.5 nM; Ki [4]: 11900 nM
Cc1nc2c(N3CCNCC3)nccc2n1Cc1cccc(Cl)c1	254	
Fc1cccc(CCn2cnc3c(N4CCNCC4)ccnc32)c1	1300	
O=S(=O)(c1ccccc1)c1cnc2c(N3CCNCC3)cccc2c1 [INTEPIRDINE]		Ki (D(2) dopamine receptor): 997 nM; Activity (Rattus norvegicus [9]): Active; Ki [4]: 14200 nM
CCC(CC)c1nc2c(N3CCNCC3)ccnc2n1Cc1cccc(Cl)c1	30	
Clc1cccc(Cn2c(-c3cccs3)nc3c(N4CCNCC4)ccnc32)c1	165	
Cc1nc2c(N3CCNCC3)ccnc2n1Cc1cccc(Cl)c1	21	
Cc1nc2c(N3CCNCC3)ccnc2n1Cc1cccc(C(F)(F)F)c1	62	
Cc1nc2c(N3CCNCC3)ccnc2n1Cc1ccc(F)cc1	317	
CCc1nc2c(N3CCNCC3)ccnc2n1CCc1cccc(F)c1	56	
CCc1nc2c(N3CCNCC3)ccnc2n1Cc1ccc(F)c(F)c1	139	
CCC(CC)c1nc2c(N3CCNCC3)ccnc2n1Cc1cccc(C)c1	42	
Cc1nc2c(N3CCNCC3)ccnc2n1Cc1ccccc1Cl	829	
Clc1cccc(CCn2cnc3c(N4CCNCC4)ccnc32)c1	1250	
